Assay outcomes: PubChem, The Scripps Research Institute Molecular Screening Center
M4 ag = human M4 muscarinic receptor agonists, primary screen, CHO-K1 cells, Fluo-8 calcium fluorescence; Muscarinic acetylcholine receptor M4 (Homo sapiens), P08173; CHO-K1 hM4/Gqi5; vehicle 0%, full acetylcholine response 100%; activation, % at 3 µM; actives 0.14% (n = 360,000); AID 624127, 2012;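 active means activation above the run mean over all test wells plus 3 SD, cut at about 32% in these data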;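 further: peak over basal fluorescence ratio per well then scaled between controls; 0% = DMSO wells and 100% = acetylcholine at EC100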
Target sequence (P08173 whole entry, looked up): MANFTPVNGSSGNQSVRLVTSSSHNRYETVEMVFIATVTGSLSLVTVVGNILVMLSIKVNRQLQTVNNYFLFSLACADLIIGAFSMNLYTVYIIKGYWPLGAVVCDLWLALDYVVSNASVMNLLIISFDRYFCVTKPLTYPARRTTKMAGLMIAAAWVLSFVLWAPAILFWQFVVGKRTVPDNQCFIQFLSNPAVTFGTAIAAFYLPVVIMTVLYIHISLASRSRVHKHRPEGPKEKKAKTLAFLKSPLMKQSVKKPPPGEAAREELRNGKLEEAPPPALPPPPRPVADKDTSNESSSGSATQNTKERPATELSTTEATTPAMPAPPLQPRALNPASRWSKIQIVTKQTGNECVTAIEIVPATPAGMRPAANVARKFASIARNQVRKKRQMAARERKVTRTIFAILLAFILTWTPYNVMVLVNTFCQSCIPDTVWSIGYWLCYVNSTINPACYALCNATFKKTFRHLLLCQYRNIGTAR
M5 ag = human M5 muscarinic receptor agonists, primary screen, CHO-K1 cells, Fluo-8 calcium fluorescence | Muscarinic acetylcholine receptor M5 (Homo sapiens), P08912 | CHO-K1 hM5 cells; 0% DMSO wells, 100% maximal acetylcholine response | activation, % at 3 µM | actives 0.19% (n = 360,000) | AID 624037, 2012;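 active means activation above the run's mean over test compounds plus 3 SD, cut at about 23% in these data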;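 further: signal is peak over basal fluorescence ratio across the kinetic read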
M4 antag = human M4 muscarinic receptor antagonists, primary screen, CHO cells, Fluo-8 calcium fluorescence | AID 624125, 2012 | Muscarinic acetylcholine receptor M4 (Homo sapiens), P08173 | inhibition, % at 3 µM | CHO-hM4 cells, ACh EC80 | actives 0.73% (n = 360,000);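 active means inhibition above its plate's cutoff, the mean inhibition of sample wells plus 3 SD, cut at about 27% in these data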;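 further: 0% = acetylcholine EC80 with DMSO and 100% = DMSO without agonist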
CHRM5 PAM = human M5 muscarinic receptor positive allosteric modulators, primary screen, CHO-K1 cells, Fluo-8 calcium fluorescence; Muscarinic acetylcholine receptor M5 (Homo sapiens), P08912; CHO-K1 hM5, ACh EC20 PAM; 0% = ACh EC20, 100% = ACh EC100; activation, % at 3 µM; actives 0.3% (n = 360,000); AID 624038, 2012;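 active means activation above the run cutoff, the mean activation of all test compounds plus 3 SD, cut at about 18% in these data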
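Assay system: CHO-K1 hM5 cells / Incubation: Fluo-8 loading 80 min at 37 °C plus 30 min room temperature / Technique: Fluo-8 calcium dye fluorescence, kinetic read / Repeats: single replicate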
CHRM4 PAM = human M4 muscarinic receptor positive allosteric modulators, primary screen, CHO-K1 cells, Fluo-8 calcium fluorescence | Muscarinic acetylcholine receptor M4 (Homo sapiens), P08173 | CHO-K1 hM4/Gqi5, ACh EC20; 0% = ACh EC20, 100% = maximal ACh | activation, % at 3 µM | actives 0.4% (n = 360,000);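 active means activation above its plate's cutoff, the mean activation of sample wells plus 3 SD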
CHRM5 antagonist = human M5 muscarinic receptor antagonists, primary screen, CHO cells, Fluo-8 calcium fluorescence; Muscarinic acetylcholine receptor M5 (Homo sapiens), P08912; CHO-hM5 cells, ACh EC80; inhibition, % at 3 µM; actives 0.59% (n = 360,000);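 active means inhibition above a per-plate cutoff, the mean of that plate's test compounds plus 3 SD, cut at about 27% in these data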;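 further: 0% = acetylcholine EC80 with DMSO and 100% = DMSO without agonist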
Numbers without * were called inactive. Hits are enriched below; roughly 1.8% of the tested compounds scored in any of these assays.

SMILES | M4 ag | M5 ag | M4 antag | CHRM5 PAM | CHRM4 PAM | CHRM5 antagonist
CCOc1ccc(CNC(=O)c2cccc(NC(=O)C3=C(C)OCCS3)c2)cc1 | 12 | 4 | 0 | -13 | -8 | 30*
COc1ccc(-c2coc3c(C(=O)Nc4cccc(C(C)=O)c4)cccc23)c(C)c1 | 3 | 0 | -25 | -9 | 2 | 3
COc1ccccc1N1CCNC(C)C1=O (stereo unspecified) | 0 | -2 | -6 | 8 | 14* | -1
CC1(c2ccc(OC(F)F)cc2)NC(=O)N(CC(=O)c2ccc3c(c2)OCO3)C1=O (stereo unspecified) | 40* | 42* | -8 | -21 | -8 | 5
Cc1nn(C)c(C)c1/C=C/C(=O)c1ccc(Cl)cc1Cl | 11 | 5 | 6 | -18 | -3 | 26
CC(=O)OC[C@]1(OC(C)=O)C[C@@]23CC[C@H]4[C@@](C)(CCC[C@@]4(C)C(=O)O)[C@@H]2CC[C@@H]1C3 | 1 | -1 | -1 | -2 | 2 | 7
CNC(=O)CSc1nnc(-c2cccc(S(=O)(=O)N3CCOCC3)c2)n1-c1ccc(F)cc1 | 0 | 0 | -4 | 1 | 2 | 1
CCC(C)(C)NC(=O)C(c1ccccn1)N(C(=O)c1csnn1)C1CCCCC1 (stereo unspecified) | 1 | 0 | 1 | 23* | 3 | -6
NCCCCCc1nnc(SC/C=C/c2ccccc2)o1 | 2 | -7 | 38* | -9 | -25 | 10
Cc1ccc(C(=O)Nc2c(C)cc(C)c3cccnc23)cc1 | 2 | -1 | -10 | 2 | 14* | 9
COC(=O)C1(c2ccccc2)NC(c2cccs2)C2C(=O)N(c3ccccc3)C(=O)C21 (stereo unspecified) | 18 | 53* | -20 | -3 | 16 | -11
CC(=O)N(C)c1ccc(NC(=O)Nc2ccc(C)c(C)c2)cc1 | 19 | 4 | 31* | -19 | -11 | 29*
O=[N+]([O-])c1ccccc1CN1CCN(S(=O)(=O)Cc2ccccc2)CC1 | 2 | -2 | 0 | 2 | 15 | 5
O=C(Nc1ccccc1C(=O)Nc1nnc(C(F)(F)F)s1)c1ccccc1 | 10 | 1 | -10 | -24 | -4 | 36*
CN1CCN(C(=O)C2=C[C@@H](c3coc4ccccc4c3=O)C[C@@H](OCCCCO)O2)CC1 | 2 | -1 | 3 | -9 | 24* | -3
CCCNC(=O)C1(C)CCCN(C(=O)c2cccc(C(F)(F)F)c2)C1 (stereo unspecified) | 1 | 1 | -6 | 2 | 5 | 5
O=C(CN1CCCCCC1)N1c2ccccc2Sc2ccccc21 | -1 | -14 | 94* | -34 | -22 | 94*
O=C(Cn1cnc2ccccc2c1=O)NCCC(=O)Nc1ccccc1C(F)(F)F | 2 | -5 | 2 | -4 | 6 | 11
CCOc1ccc2[nH]c(=O)c(CN(Cc3ccc(C)cc3)C(=O)N3CCCC3)cc2c1 | 0 | -2 | -5 | -11 | -8 | 32*
O=C(COC(=O)CCCCCN=C1NS(=O)(=O)c2ccccc21)Nc1ccc(Cl)c(Cl)c1 | 13 | -4 | 9 | -17 | -9 | 45*
CCc1ccc(C(=O)NNC(=O)CCC2CCCCC2)cc1 | 0 | -1 | 1 | 10 | -4 | -2
C(=N\c1nc2ccccc2n1CCN1CCCCC1)/c1ccc2c(c1)OCO2 | 1 | -3 | 6 | 23* | 10 | -4
O=C(C1=C(O)C(=O)N(c2nccs2)C1c1ccccc1)c1cc2ccccc2o1 (stereo unspecified) | 29 | 65* | 11 | -24 | -17 | 8
COCCCNC(=O)Cn1cnc2c(OCc3ccccc3)ncnc21 | 0 | 0 | -5 | 1 | 4 | 2
COCCN(CC(=O)Nc1cccc(C)c1C)C(=O)CN1C(=O)NC2(CCCCC2)C1=O | 1 | -2 | -19 | -5 | 8 | 9
SMILES | M4 ag | M5 ag | M4 antag | CHRM5 PAM | CHRM4 PAM | CHRM5 antagonist
CCc1cccc(NC(=O)CCS(=O)(=O)c2ccc(Br)cc2)c1 | 2 | -3 | -10 | -3 | 8 | 2
COc1ccc(N2CCN(CC(=O)NC(C)c3ccccc3)CC2)cc1 (stereo unspecified) | 0 | -1 | -3 | 8 | 2 | 4
CC1(C(=O)NS(=O)(=O)Cc2ccccc2C(F)(F)F)CCN1C(=O)c1cccc(F)c1 (stereo unspecified) | 0 | 1 | -5 | -6 | 6 | 2
Cc1cc(SCC(=O)N2CCCC2=O)nc2c(C)cccc12 | 3 | -7 | -21 | 4 | 4 | -2
Cc1ccc(NS(=O)(=O)c2cc([N+](=O)[O-])ccc2NNC(=S)Nc2cccc(Cl)c2)c(C)c1 | 6 | -1 | 4 | -13 | -6 | 24
Cc1cc(C)c(Nc2ncnc(N)n2)c(C)c1 | -2 | -3 | 100* | 4 | -74 | 5
Cc1nccn1CCc1n[nH]c(=S)n1Cc1ccccc1 | 0 | -11 | 22 | -15 | -10 | 33*
CN(Cc1cccnc1)C(=O)c1cc(COc2ccc3c(c2)CCCC3)on1 | 15 | -1 | 0 | -18 | -12 | 33*
C=CCC[C@H](Cc1ccc(F)cc1)C(=O)OC[C@@H](Cc1c[nH]c2ccccc12)NC(=O)[C@H](CC=C)CC(=O)N(CCO)Cc1ccccc1 | 10 | 3 | 45* | -15 | -3 | 15
Cc1cc(OCc2cc(C(=O)N3CCN(CC4CC4)CC3)no2)cc(C)c1Cl | 6 | -5 | -6 | -8 | -8 | -3
COC(=O)c1ccc(CN2CCC(CO)(Cc3ccccc3Cl)CC2)cc1 | 2 | -11 | 27* | -3 | -24 | 0
Cc1ccc(NC(=O)C(NS(=O)(=O)c2cccc3nsnc23)C(C)C)nc1 (stereo unspecified) | 1 | -2 | -16 | -1 | 8 | -8
CCOc1cccc(CN2CCC(CCC(=O)NC3CC3)CC2)c1O | 1 | -8 | -24 | -4 | 7 | 12
Cc1ccc(-n2nnnc2CNC(=O)c2ccc3c(c2)OCO3)cc1C | 1 | -10 | 63* | -9 | -14 | 12
CCN(CC)c1ccc2cc(C=O)c(=O)oc2c1 | 18 | 29* | 10 | -19 | -1 | 5
COc1ccc2oc(C(=O)Nc3nccs3)c(C)c2c1 | 1 | -4 | -3 | 6 | 7 | 0
